The source of these data is ChEMBL document CHEMBL1177650, “Synthesis, structural elucidation and in vitro antiparasitic activity against Trypanosoma cruzi and Leishmania chagasi parasites of novel tetrahydro-1-benzazepine derivatives” (Bioorg Med Chem, 2010).

SMILES strings stand for the structures.

What is called CC50 is the concentration that lowers cell viability or growth by half. As usually defined, the IC50 is the concentration needed to halve the response being measured. What is called IC90 is the concentration at which the effect reaches the 90% level.

Data set [1] can be described thus: Cytotoxicity against african green monkey Vero cells after 72 hrs by MTT assay. In kind it is cell-based. As to conditions: chlorocebus sabaeus. The method, boiled down: (§1)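 Vero or transformed THP-1 cells incubated with compound (0.3–300 μM) 72 h at 37 °C, 5% CO2; untreated controls. MTT read-out, formazan OD at 580 nm; % cytotoxicity = 100 × (OD control − OD treated)/OD control. CC50/CC90 by sigmoidal regression; triplicates, repeated twice. DMSO stocks 100× concentrated, diluted in medium.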
In general terms: Tetrazolium dyes change colour on reduction, which living cells bring about.

Data set [2] relates to Trypanosoma cruzi. Nature of the data set: Antitrypanosomal activity against Trypanosoma cruzi 320I01 epimastigotes after 72 hrs by haemocytometry. As to conditions: 320I01, 72 h. Format: functional, organism-based. The method, boiled down: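 Late-phase T. cruzi epimastigotes cultured in LIT medium with hiFCS at 28 °C; threefold serial dilutions (0.3–100 μM) for 72 h at 28 °C, untreated controls. Parasites counted in a haemocytometer; IC50/IC90 by sigmoidal regression; each concentration in triplicate, two experiments.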

Data set [3] in a line: Selectivity index, CC50 for african green monkey Vero cells to IC50 for Trypanosoma cruzi 320I01 epimastigote. In kind it is functional. The method, boiled down: (§2)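 Selectivity index computed as CC50 in Vero cells divided by IC50 against the T. cruzi stage named in the line.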
For data set [4], the system named is Trypanosoma cruzi. The data set can be described thus: Antitrypanosomal activity against Trypanosoma cruzi 320I01 amastigotes infected in african green monkey Vero cells after 5 days by Giemsa staining. Format: functional, organism-based. The conditions noted are these: 320I01, Vero, 120 h. A digest of the protocol:
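Vero cells (RPMI, 5% hiSBF, 37 °C, 5% CO2) infected 24 h with tissue-derived T. cruzi trypomastigotes at parasite:cell 10:1. Compound dilutions (top 100 μM) applied 5 days at 37 °C, 5% CO2, medium changed once at day 3. Infected cells scored per 300 cells on methanol-fixed Giemsa preparations; IC50/IC90 by sigmoidal regression; triplicates, two experiments.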

Data set [5] can be described thus: Selectivity index, CC50 for african green monkey Vero cells to IC50 for Trypanosoma cruzi 320I01 amastigotes. Format: functional. A digest of the protocol:
as §2

The test system of data set [6] is Leishmania chagasi. The data set can be described thus: Antileishmanial activity against Leishmania chagasi MHOM/BR/74/PP75 promastigotes after 72 hrs by haemocytometry. As to conditions: MHOM/BR/74/PP75, 72 h. Format: functional, organism-based. A digest of the protocol:
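Late-phase L. chagasi promastigotes, grown at 28 °C in RPMI 1640 with hemin, HEPES and 10% hiSBF, exposed to threefold serial dilutions (0.3–100 μM) for 72 h at 28 °C; untreated controls. Growth inhibition from haemocytometer counts; IC50/IC90 by sigmoidal regression; triplicates, repeated twice.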

Data set [7] in a line: Cytotoxicity against human THP1 cells after 72 hrs by MTT assay. As to conditions: THP-1 cells. Format: cell-based. The method, boiled down: as §1
Data set [8] in a line: Selectivity index, CC50 for human THP1 cells to IC50 for Leishmania chagasi MHOM/BR/74/PP75 promastigotes. In kind it is functional, THP-1. The method, boiled down: (§3)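 Selectivity index computed as CC50 in THP-1 cells divided by IC50 against the L. chagasi stage named in the line.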
For data set [9], the system named is Leishmania chagasi. Nature of the data set: Antileishmanial activity against Leishmania chagasi MHOM/BR/74/PP75 amastigotes infected in human THP1 cells after 5 days by Giemsa staining. As to conditions: MHOM/BR/74/PP75, THP-1, 120 h. Format: functional, organism-based. The method, boiled down:
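THP-1 cells (RPMI, 5% hiSBF, 37 °C, 5% CO2) transformed, then infected 24 h with late-phase L. chagasi promastigotes at parasite:cell 10:1. Treated with compound dilutions (top 100 μM) 5 days at 37 °C, 5% CO2, medium changed once after 3 days. Infected cells counted per 300 cells on methanol-fixed Giemsa slides; IC50/IC90 by sigmoidal regression; triplicates, repeated twice.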

Data set [10] in a line: Selectivity index, CC50 for human THP1 cells to IC50 for Leishmania chagasi MHOM/BR/74/PP75 amastigotes. Format: functional, THP-1. A digest of the protocol: as §3

With `c1ccc([C@@H]2C[C@@H]3Cc4ccccc4N2O3)cc1` (relative stereo), the CC50 at 72 h in data set [1] and in [7] was above 300 µM in each case. For the same compound, the CC90 at 72 h in [1] and in data set [7] was above 300 µM each time. Besides, the IC50 in the data set on Trypanosoma cruzi [2], in the data set with Trypanosoma cruzi [4], in the data set on Leishmania chagasi [6] and with Leishmania chagasi [9] was above 100 µM throughout. The IC90 with Trypanosoma cruzi [2], with Trypanosoma cruzi [4], in the data set with Leishmania chagasi [6] and in the data set with Leishmania chagasi [9] was above 100 µM in each case. In addition, the “Selectivity Index” value in [3], in data set [5], in [8] and in data set [10] was above 3 throughout.
For `FC(F)(F)Oc1ccc2c(c1)C[C@H]1C[C@@H](c3ccccc3)N2O1` (relative stereo), the CC50 at 72 h in data set [1] and in [7] was above 300 µM each time. Also, the CC90 at 72 h in data set [1] and in [7] was above 300 µM in each case. For the same compound, the half-inhibitory concentration (IC50) with Trypanosoma cruzi [2] was 26.9 µM; in the data set on Trypanosoma cruzi [4], above 100 µM; with Leishmania chagasi [6] it was 15.7 µM; in the data set with Leishmania chagasi [9], above 100 µM. Besides, the IC90 was above 100 µM in the data set on Trypanosoma cruzi [2], above 100 µM in the data set on Trypanosoma cruzi [4], 34.7 µM in the data set with Leishmania chagasi [6] and above 100 µM in the data set with Leishmania chagasi [9]. Also, the “Selectivity Index” value in data set [3] is above 11; in data set [5], above 3; in [8], above 19; in [10] it was above 3.
Regarding `Brc1ccc2c(c1)C[C@H]1C[C@@H](c3ccccc3)N2O1` (relative stereo), the CC50 at 72 h in [1] and in [7] was above 300 µM throughout. The CC90 at 72 h in [1] and in data set [7] was above 300 µM throughout. The IC50 in the data set with Trypanosoma cruzi [2] is 23.4 µM; with Trypanosoma cruzi [4], 56.4 µM; with Leishmania chagasi [6] it was 25.5 µM; in the data set with Leishmania chagasi [9] it was above 100 µM. Also, the IC90 in the data set on Trypanosoma cruzi [2] is above 100 µM; in the data set on Trypanosoma cruzi [4], 43.6 µM; in the data set on Leishmania chagasi [6] it was 54.9 µM; in the data set on Leishmania chagasi [9] it was above 100 µM. The “Selectivity Index” value is reported as above 12 in data set [3], above 5 in data set [5], above 11 in data set [8] and above 3 in data set [10].
`Clc1ccc2c(c1)C[C@H]1C[C@@H](c3ccccc3)N2O1` (relative stereo): the CC50 at 72 h in [1] and in data set [7] was above 300 µM throughout. Further, the CC90 at 72 h in data set [1] and in [7] was above 300 µM each time. Moreover, the IC50 with Trypanosoma cruzi [2] is 9 µM; with Trypanosoma cruzi [4], above 100 µM; in the data set on Leishmania chagasi [6], 40.1 µM; with Leishmania chagasi [9], above 100 µM. Besides, the IC90 in the data set with Trypanosoma cruzi [2] is 35.3 µM; in the data set on Trypanosoma cruzi [4] it was above 100 µM; in the data set with Leishmania chagasi [6], 55.4 µM; in the data set with Leishmania chagasi [9] it was above 100 µM. Moreover, the “Selectivity Index” value in data set [3] is reported as above 33; in data set [5], above 3; in data set [8] it was above 7; in data set [10], above 3.
As for `Fc1ccc2c(c1)C[C@H]1C[C@@H](c3ccccc3)N2O1` (relative stereo), the CC50 at 72 h in [1] and in data set [7] was above 300 µM in each case. Moreover, the CC90 at 72 h in data set [1] and in [7] was above 300 µM throughout. For the same compound, the IC50 with Trypanosoma cruzi [2] was 7.68 µM; with Trypanosoma cruzi [4], above 100 µM; in the data set on Leishmania chagasi [6], 47.6 µM; in the data set with Leishmania chagasi [9], above 100 µM. The 90% effect concentration (IC90) in the data set with Trypanosoma cruzi [2] was 54.1 µM; with Trypanosoma cruzi [4], above 100 µM; in the data set with Leishmania chagasi [6], above 100 µM; in the data set with Leishmania chagasi [9], above 100 µM. The “Selectivity Index” value in data set [3] is reported as above 39; in data set [5], above 3; in data set [8], above 6; in data set [10], above 3.
